ChEMBL document CHEMBL2440094, “Thiazolidinone-peptide hybrids as dengue virus protease inhibitors with antiviral activity in cell culture” (J Med Chem, 2013)
Active and inactive are the calls of the source. No cut-off for these calls is given here.

How the values were obtained:
[1] = target: Prothrombin (Homo sapiens) (UniProt P00734); experiment: Inhibition of thrombin (unknown origin) using Boc-Val-Pro-Arg-AMC as substrate at 25 uM after 10 mins by continuous fluorimetric assay
Outline: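 Thrombin (10 nM) preincubated 15 min with inhibitor (25 μM final) in 50 mM Tris-HCl pH 7.5, 150 mM NaCl, 0.05% Tween 20. Boc-Val-Pro-Arg-AMC then added to 50 μM (Km 16 μM). Fluorescence (ex 355 nm, em 460 nm) followed for 10 min as slope. Triplicate; percent inhibition versus no-inhibitor control.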

West Nile virus = experiment: Inhibition of West Nile virus NS2B-NS3 protease expressed in Escherichia coli BL 21 (DE3) using Abz-Gly-Leu-Lys-Arg-Gly-Gly-3-(NO2)Tyr as substrate at 50 uM after 15 mins
Dengue virus = experiment: Inhibition of Dengue virus NS2B-NS3 protease expressed in Escherichia coli BL 21 (DE3) using Abz-Nle-Lys-Arg-Arg-Ser-3-(NO2)Tyr as substrate at 50 uM after 15 mins
dengue virus type 2 = experiment: Antiviral activity against Dengue virus 2 infected in human Huh-7 cells assessed as inhibition of viral replication after 48 hrs by luciferase reporter gene assay; type: functional, organism-based; settings: Huh-7, 48 h
Outline: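 Huh-7 cells seeded 5000/well, incubated overnight at 37 °C, then given compound (1.56–50 μM final, 2-fold series in DMEM with 10% FCS). Dengue 2 renilla luciferase reporter virus (MOI 10) added 4 h later. After 48 h at 37 °C, cells lysed and renilla luminescence read with coelenterazine. At least four wells per concentration, expressed relative to DMSO control. EC50 by nonlinear regression.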

[2] = Permeability of the compound by PAMPA; type: ADME; settings: read-out: permeability
Outline: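 PAMPA with precoated trilayer lipid/oil/lipid membranes, donor wells holding 200 μM compound in PBS pH 7.4 (2% DMSO final), in triplicate. Incubated 5 h at room temperature. Donor and acceptor concentrations determined by UV plate reader or HPLC-UV against calibration curves. Pe and mass retention R calculated.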

inhibition [1] | inhibition (West Nile virus) | inhibition (Dengue virus) | EC50 (dengue virus type 2) | Papp [2] | SMILES
12.5% | 33.2% | 93.2% |  |  | C=CCN1C(=O)S/C(=C\c2ccc(C(=O)N[C@@H](CCCNC(=N)N)C(=O)N[C@@H](CCCCN)C(=O)N[C@@H](CCCC)C(N)=O)cc2)C1=O
16.7% | 36.9% | 83% |  |  | CCCC[C@H](NC(=O)[C@H](CCCCN)NC(=O)[C@H](CCCCN)NC(=O)c1ccc(/C=C2\SC(=O)N(Cc3ccccc3)C2=O)cc1)C(N)=O
17.6% | 34.6% | 75.2% | > 50 µM |  | CCCC[C@H](NC(=O)[C@H](CCCCN)NC(=O)[C@H](CCCNC(=N)N)NC(=O)c1cccc(/C=C2\SC(=S)NC2=O)c1)C(N)=O
12.9% | 28.4% | 90.3% | > 50 µM |  | CCCC[C@H](NC(=O)[C@H](CCCCN)NC(=O)[C@H](CCCNC(=N)N)NC(=O)c1ccc(/C=C2\SC(=S)N(CCO)C2=O)cc1)C(N)=O
11.8% | 26.5% | 95.9% | > 50 µM |  | CCCC[C@H](NC(=O)[C@H](CCCCN)NC(=O)[C@H](CCCNC(=N)N)NC(=O)c1ccc(/C=C2\SC(=O)N(CCO)C2=O)cc1)C(N)=O
13.8% | 42.4% | 93.8% |  | 0.66 ×10⁻⁶ cm/s | CCCC[C@H](NC(=O)[C@H](CCCCN)NC(=O)[C@H](CCCNC(=N)N)NC(=O)c1ccc(/C=C2\SC(=O)N(c3ccc(C)cc3)C2=O)cc1)C(N)=O
18.9% | 25% | 60.8% | > 50 µM |  | CCCC[C@H](NC(=O)[C@H](CCCCN)NC(=O)[C@H](CCCNC(=N)N)NC(=O)[C@H](Cc1ccccc1)N1C(=O)/C(=C/c2ccc(OC)c(OC)c2)SC1=S)C(N)=O
19% | 48.5% | 96.5% |  |  | CCCC[C@H](NC(=O)[C@H](CCCCN)NC(=O)[C@H](CCCNC(=N)N)NC(=O)c1ccc(/C=C2\SC(=O)N(CC)C2=O)cc1)C(N)=O
11.1% | 47.5% | 73.9% |  | 0.29 ×10⁻⁶ cm/s | CCCC[C@@H](NC(=O)[C@@H](CCCCN)NC(=O)[C@@H](CCCNC(=N)N)NC(=O)c1ccc(/C=C2\SC(=O)N(Cc3ccccc3)C2=O)cc1)C(N)=O
11% | 52.7% | 94.2% |  |  | CCCC[C@H](NC(=O)[C@H](CCCCN)NC(=O)[C@H](CCCNC(=N)N)NC(=O)c1ccc(/C=C2\SC(=S)N(CCC)C2=O)cc1)C(N)=O
76.8% | inactive | 23% | 30.3 µM |  | CCCC[C@H](NC(=O)[C@H](CCCCN)NC(=O)[C@H](CCCNC(=N)N)NC(=O)CC1SC(=S)N(Cc2ccc(OC)cc2)C1=O)C(N)=O (stereo not given in full)
13.7% | 74% | 92.7% |  |  | CCCC[C@H](NC(=O)[C@H](CCCNC(=N)N)NC(=O)[C@H](CCCNC(=N)N)NC(=O)c1ccc(/C=C2\SC(=O)N(Cc3ccccc3)C2=O)cc1)C(N)=O
13.2% | 16.9% | 32.4% |  |  | N=C(N)NCCC[C@H](NC(=O)c1ccc(/C=C2\SC(=O)N(Cc3ccccc3)C2=O)cc1)C(N)=O
inactive | 76.2% | 83.1% |  |  | N=C(N)NCCC[C@H](NC(=O)c1ccc(/C=C2\SC(=O)N(Cc3ccccc3)C2=O)cc1)C(=O)N[C@@H](CCCCN)C(N)=O
6.3% | 60.3% | 66.8% |  |  | CCCC[C@H](NC(=O)c1ccc(/C=C2\SC(=O)N(Cc3ccccc3)C2=O)cc1)C(=O)N[C@@H](CCCCN)C(=O)N[C@@H](CCCNC(=N)N)C(N)=O
13.8% | 30.2% | 46.5% |  |  | CCCC[C@H](NC(=O)[C@H](CCCCN)NC(=O)[C@H](CCCNC(=N)N)NC(=O)CN1C(=O)/C(=C/c2ccc(OC)c(OC)c2)SC1=S)C(N)=O

inhibition [1] | inhibition (West Nile virus) | inhibition (Dengue virus) | EC50 (dengue virus type 2) | Papp [2] | SMILES
10.2% | 50.9% | 95% |  |  | CCCC[C@H](NC(=O)[C@H](CCCCN)NC(=O)[C@H](CCCNC(=N)N)NC(=O)c1ccc(/C=C2\SC(=S)N(c3ccc(C)cc3)C2=O)cc1)C(N)=O
18% | 44.1% | 85.2% |  |  | CCCC[C@H](NC(=O)[C@H](CCCCN)NC(=O)[C@H](CCCNC(=N)N)NC(=O)c1ccc(/C=C2\NC(=S)N(c3ccccc3)C2=O)cc1)C(N)=O
6.3% | 46.4% | 94.6% |  |  | CCCC[C@H](NC(=O)[C@H](CCCCN)NC(=O)[C@H](CCCNC(=N)N)NC(=O)c1ccc(/C=C2\SC(=S)N(C3CC3)C2=O)cc1)C(N)=O
12.2% | 22.1% | 30.7% |  |  | O=C(O)c1ccc(/C=C2\SC(=O)N(Cc3ccccc3)C2=O)cc1
14.2% | 37.8% | 90% |  |  | CCCC[C@H](NC(=O)[C@H](CCCCN)NC(=O)[C@H](CCCNC(=N)N)NC(=O)c1ccc(/C=C2\SC(=S)N(c3ccccc3)C2=O)cc1)C(N)=O
10.6% | 30.9% | 95.8% |  |  | CCCC[C@H](NC(=O)[C@H](CCCCN)NC(=O)[C@H](CCCNC(=N)N)NC(=O)c1ccc(/C=C2\SC(=O)N(C(C)C)C2=O)cc1)C(N)=O
8.3% | 88.3% | 81.4% |  |  | CCCC[C@H](NC(=O)[C@H](CCCC)NC(=O)[C@H](CCCNC(=N)N)NC(=O)c1ccc(/C=C2\SC(=O)N(Cc3ccccc3)C2=O)cc1)C(N)=O
13.3% | 53.4% | 93.3% |  |  | CCCC[C@H](NC(=O)[C@H](CCCCN)NC(=O)[C@H](CCCNC(=N)N)NC(=O)c1ccc(/C=C2\SC(=S)N(CC3CCCO3)C2=O)cc1)C(N)=O (stereo not given in full)
13.6% | 45.4% | 93.4% |  |  | CCCC[C@H](NC(=O)[C@H](CCCCN)NC(=O)[C@H](CCCNC(=N)N)NC(=O)c1ccc(/C=C2\SC(=S)N(CC)C2=O)cc1)C(N)=O
10.2% | 60.9% | 72.1% |  |  | CCCC[C@H](NC(=O)[C@H](CCCNC(=N)N)NC(=O)[C@H](CCCCN)NC(=O)c1ccc(/C=C2\SC(=O)N(Cc3ccccc3)C2=O)cc1)C(N)=O
11.4% | 29.2% | 83.5% |  |  | CCCC[C@H](NC(=O)[C@H](CCCCN)NC(=O)[C@H](CCCNC(=N)N)NC(=O)c1ccc(/C=C2\NC(=S)N(Cc3ccccc3)C2=O)cc1)C(N)=O
12% | 63.7% | 94.4% |  |  | CCCC[C@H](NC(=O)[C@H](CCCCN)NC(=O)[C@H](CCCNC(=N)N)NC(=O)c1ccc(/C=C2\SC(=S)N(C(C)C)C2=O)cc1)C(N)=O
inactive | 33.6% | 94.5% |  |  | CCCC[C@H](NC(=O)[C@H](CCCCN)NC(=O)[C@H](CCCNC(=N)N)NC(=O)c1ccc(/C=C2\SC(=O)N(CCC)C2=O)cc1)C(N)=O
6.5% | 35.5% | 89.7% |  |  | CCCC[C@H](NC(=O)[C@H](CCCCN)NC(=O)[C@H](CCCNC(=N)N)NC(=O)c1ccc(/C=C2\SC(=S)N(c3ccc(F)cc3)C2=O)cc1)C(N)=O
22.8% | 22.4% | 89.3% |  |  | CCCC[C@H](NC(=O)[C@H](CCCCN)NC(=O)[C@H](CCCNC(=N)N)NC(=O)c1ccc(/C=C2\SC(=S)N(CCOC(C)=O)C2=O)cc1)C(N)=O
